Source: ChEMBL document CHEMBL1139492, “Structure-activity relationships and effects on neuroactive steroid synthesis in a series of 2-phenylimidazo[1,2-a]pyridineacetamide peripheral benzodiazepine receptors ligands” (J Med Chem, 2005)

Experiments:
Rattus norvegicus [1] = assay: Effect of the 25 mg/kg compound on progesterone concentration in rat plasma after 30 min of intraperitoneal administration; type: functional, organism-based; design: dose 25 mg/kg
Method in brief: (§1)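 Male Sprague–Dawley rats, about 60 days old, given 25 mg/kg ip in saline with three drops Tween 80 per 5 mL, 0.3 mL/100 g; sampled 30 min later. Brain taken after focused microwave irradiation of the head, plasma after guillotine. Cortex and plasma extracted with ethyl acetate; steroids measured by radioimmunoassay. Results in ng/g tissue, at least eight rats per group, compared with vehicle-treated rats.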

Rattus norvegicus [2] = assay: Effect of the 25 mg/kg compound on 3-alpha,5alpha-THDOC concentration in rat plasma after 30 min of intraperitoneal administration; type: functional, organism-based; design: dose 25 mg/kg; method in brief: as §1
Rattus norvegicus [3] = assay: Effect of the 25 mg/kg compound on 3-alpha,5alpha-THPROG concentration in rat plasma after 30 min of intraperitoneal administration; type: functional, organism-based; design: dose 25 mg/kg; method in brief: as §1
Rattus norvegicus [4] = assay: Effect of the 25 mg/kg compound on progesterone concentration in rat cerebral cortex after 30 min of intraperitoneal administration; type: functional, organism-based; design: dose 25 mg/kg; method in brief: as §1
Rattus norvegicus [5] = assay: Effect of the 25 mg/kg compound on 3-alpha,5alpha-THDOC concentration in rat cerebral cortex after 30 min of intraperitoneal administration; type: functional, organism-based; design: dose 25 mg/kg; method in brief: as §1
Rattus norvegicus [6] = assay: Effect of the 25 mg/kg compound on 3-alpha,5alpha-THPROG concentration in rat cerebral cortex after 30 min of intraperitoneal administration; type: functional, organism-based; design: dose 25 mg/kg; method in brief: as §1
[7] = target: GABA-A receptor; anion channel; assay: Inhibitory concentration of central benzodiazepine GABA-A receptor of rat cerebral cortex; type: tissue-based
Method in brief: (§2)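 Rat cerebral cortex homogenised in 50 vol ice-cold 50 mM Tris-HCl pH 7.4, spun twice at 20 000g for 10 min. Membranes (0.4–0.5 mg protein) incubated with [3H]flunitrazepam for 60 min at 0 °C. Rapid filtration on GF/B filters, scintillation counting. Nonspecific binding with 5 μM diazepam. Means of three experiments in duplicate; Ki reported.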

Translocator protein [8] = target: T1, Translocator protein (Rattus norvegicus, UniProt P16257); assay: Displacement of [3H]-PK11195 from peripheral benzodiazepine receptor of rat ovary; type: tissue-based, Female gonad
T1 sequence (P16257 whole entry, looked up): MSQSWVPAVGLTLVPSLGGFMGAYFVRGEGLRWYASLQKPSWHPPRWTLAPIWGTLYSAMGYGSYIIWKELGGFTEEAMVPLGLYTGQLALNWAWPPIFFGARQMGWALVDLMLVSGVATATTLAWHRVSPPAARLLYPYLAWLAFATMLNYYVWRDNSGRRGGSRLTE
Method in brief: (§3)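 Rat tissue (cerebral cortex, ovary) homogenised in 50 vol PBS pH 7.4 at 4 °C, spun at 40 000g for 30 min, washed, resuspended in 10 vol PBS. […] Filtration on polyethyleneimine-soaked GF/B filters, scintillation counting. […] Means of three experiments in duplicate; Ki reported.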

Translocator protein [9] = target: T1, Translocator protein; assay: Displacement of [3H]PK11195 from peripheral benzodiazepine receptor of rat cerebral cortex; type: tissue-based; method in brief: as §3
[10] = target: Benzodiazepine receptors; peripheral & central (Rattus norvegicus) (UniProt O09028+P15431+P18506+P18508+P19969+P20236+P23574+P23576+P28471+P28473+P30191+P62813+P63079+P63138+Q91ZM7+Q9ES14+P16257); assay: Ratio of inhibition for peripheral benzodiazepine receptor of rat ovary and central benzodiazepine GABA-A receptor; type: tissue-based; design: scale not given here; details: Female gonad
Translocator protein [11] = target: T1, Translocator protein; assay: Inhibitory concentration against peripheral benzodiazepine receptor of rat ovary; type: tissue-based, Female gonad; method in brief: as §3
Translocator protein [12] = target: T1, Translocator protein; assay: Inhibitory concentration against peripheral benzodiazepine receptor of rat cerebral cortex; type: tissue-based; method in brief: as §3
[13] = target: GABA-A receptor; anion channel; assay: Displacement of [3H]flunitrazepam from central benzodiazepine GABA-A receptor of rat cerebral cortex; type: tissue-based; method in brief: as §2

Row | Structure (SMILES) | Concentration (Rattus norvegicus [1]) [ng/mL] | Concentration (Rattus norvegicus [2]) [ng/mL] | Concentration (Rattus norvegicus [3]) [ng/mL] | Concentration (Rattus norvegicus [4]) [ng/g] | Concentration (Rattus norvegicus [5]) [ng/g] | Concentration (Rattus norvegicus [6]) [ng/g] | pIC50 [7] | Ki (Translocator protein [8]) [nM] | Ki (Translocator protein [9]) [nM] | Selectivity index [10] | IC50 (Translocator protein [11]) [nM] | IC50 (Translocator protein [12]) [nM] | Ki [13] [µM]
1 | CCCCN(C)C(=O)Cc1c(-c2ccccc2)nc2c(Cl)cc(Cl)cn12 | 13.6 | 10.4 | 16.5 | 10.6 | 4.1 | 9.2 | 5 | 1.72 | 2.16 | 3.64 | 2.3 | 3.5 | –
2 | CCCCN(CCCC)C(=O)Cc1c(-c2ccc(Cl)cc2)nc2c(Cl)cccn12 | 26 | 14.9 | 23.4 | 10.3 | 2.9 | 8.8 | 5 | 17.2 | 4.64 | 7.65 | 22.6 | 7.87 | 6.88
3 | CCCCN(C(=O)Cc1c(-c2ccccc2)nc2c(Cl)cc(Cl)cn12)c1ccccc1 | 17.3 | 8.9 | 21.3 | 5.8 | 2.6 | 16.3 | 5 | 3.5 | 6.78 | 3.34 | 4.6 | 11.5 | 6.88
4 | O=C(Cc1c(-c2ccc(Cl)cc2)nc2c(Cl)cc(Cl)cn12)NC1CCCCC1 | – | – | – | – | – | – | 5 | 749 | 140 | 0.977 | 1050 | 229 | 7.59
5 | CC(C(=O)N(C)C1CCCCC1)c1c(-c2ccc(Cl)cc2)nc2c(Cl)cc(Cl)cn12 (configuration not stated) | – | – | – | – | – | – | 5 | 2210 | 2990 | 0.513 | 3070 | 5150 | 7.01
6 | CCCCN(C(=O)Cc1c(-c2ccc(Cl)cc2)nc2ccc(Cl)cn12)c1ccccc1 | – | – | – | – | – | – | 6.133 | 8.82 | 0.884 | 1.8 | 11.6 | 1.5 | 0.506
7 | O=C(Cc1c(-c2ccc(Cl)cc2)nc2c(Cl)cc(Cl)cn12)N1CCCCC1 | 12.2 | 9.6 | 19.4 | 7.8 | 2.9 | 7.3 | 5 | 65.4 | 3.05 | 2.04 | 92 | 5 | 7.59
8 | O=C(Cc1c(-c2ccccc2)nc2c(Cl)cc(Cl)cn12)NC1CCCCC1 | – | – | – | – | – | – | 5 | 942 | 771 | 0.884 | 1310 | 1320 | 7.01
9 | CCOC(=O)C1CCCN(C(=O)Cc2c(-c3ccc(Cl)cc3)nc3ccc(Cl)cn23)C1 (configuration not stated) | – | – | – | – | – | – | 6.725 | 207 | 19.6 | -0.205 | 302 | 35.2 | 0.13
10 | C=CCN(CC=C)C(=O)Cc1c(-c2ccc(Cl)cc2)nc2c(Cl)cc(Cl)cn12 | 12.2 | 9 | 18.1 | 11.5 | 3.2 | 8.6 | 5 | 4.06 | 4.77 | 3.25 | 5.6 | 8.09 | 7.75
11 | CCCN(Cc1ccc([N+](=O)[O-])cc1)C(=O)Cc1c(-c2ccc(Cl)cc2)nc2c(Cl)cc(Cl)cn12 | – | – | – | – | – | – | 5 | 50.5 | 16 | 2.16 | 69.7 | 27.2 | 6.88
12 | CCCCN(CCCC)C(=O)Cc1c(-c2ccc(Cl)cc2)nc2c(Cl)cc(Cl)cn12 | 19 | 16.2 | 27.5 | 11.5 | 3.5 | 9.1 | 5 | 13.2 | 2.68 | 2.73 | 18.6 | 5.2 | 7.75
13 | O=C(Cc1c(-c2ccc(Cl)cc2)nc2c(Cl)cc(Cl)cn12)N1CCN(Cc2ccccc2)CC1 | – | – | – | – | – | – | 5 | 516000 | 12700 | -1.86 | 726000 | 20800 | 6.88
14 | CCCN(CCC)C(=O)C(C)c1c(-c2ccc(Cl)cc2)nc2c(Cl)cc(Cl)cn12 (configuration not stated) | – | – | – | – | – | – | 5 | 1930 | 701 | 0.572 | 2680 | 1200 | 7.01
15 | CCCCN(C)C(=O)Cc1c(-c2ccc(Cl)cc2)nc2c(Cl)cc(Cl)cn12 | 14.9 | 8.1 | 16.2 | 8.9 | 3.9 | 7.4 | 5 | 2.46 | 0.302 | 3.48 | 3.3 | 0.45 | 6.88
16 | CN(C(=O)Cc1c(-c2ccc(Cl)cc2)nc2c(Cl)cc(Cl)cn12)c1ccccc1 | 13.9 | 8.3 | 20.3 | 7.2 | 2.8 | 7.4 | 5 | 1.27 | 0.203 | 3.77 | 1.7 | 0.33 | 6.88
17 | CCCCCCN(CCCCCC)C(=O)Cc1c(-c2ccc(Cl)cc2)nc2ccc(Cl)cn12 | – | – | – | – | – | – | 5.481 | 35.3 | 3.01 | 1.83 | 48.8 | 5.11 | 2.56
18 | CCCCNC(=O)Cc1c(-c2ccc(Cl)cc2)nc2c(Cl)cc(Cl)cn12 | – | – | – | – | – | – | 5 | 170 | 170 | 1.54 | 290 | 390 | 6.88
19 | CCCCN(Cc1ccccc1)C(=O)Cc1c(-c2ccccc2)nc2c(Cl)cc(Cl)cn12 | – | – | – | – | – | – | 5 | 64.7 | 14.1 | 2.05 | 89.7 | 24.2 | 7.01
20 | CN(CCc1ccccn1)C(=O)Cc1c(-c2ccccc2)nc2c(Cl)cc(Cl)cn12 | – | – | – | – | – | – | 5 | 3670 | 1280 | 0.296 | 5060 | 2170 | 7.75
